Measurements taken from ChEMBL document CHEMBL2331137, “Scopoletin and scopolin isolated from Artemisia iwayomogi suppress differentiation of osteoclastic macrophage RAW 264.7 cells by scavenging reactive oxygen species” (J Nat Prod, 2013).
Activity calls are given as the source filed them. The rule behind the calls is not given here.

Columns and labels:
RAW264.7 [1] = experiment: Inhibition of hydrogen peroxide level in RANKL-treated mouse RAW264.7 cells at 10 uM by DHR fluorescence intensity assay; format: functional, cell-based
RAW264.7 [2] = experiment: Antiosteoporotic activity in mouse RAW264.7 cells assessed as inhibition of RANKL-induced osteoclastogenesis measured as reduction in TRAP activity for 5 days by ELISA; format: functional, cell-based
In short: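 RAW 264.7 cells differentiated 5 days with 50 ng/mL RANKL plus test samples, medium changed every 2 days. Cells then washed with ice-cold PBS, fixed in 3.5% formaldehyde (10 min) and ethanol–acetone 1:1 (1 min). They were incubated 1 h in 50 mM citrate pH 4.5 with 10 mM sodium tartrate and 6 mM PNPP, stopped in 0.1 N NaOH, A405. Expressed as % of untreated control; n = 3.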

RAW264.7 [3] = experiment: Antiosteoporotic activity in mouse RAW264.7 cells assessed as inhibition of RANKL-induced osteoclastogenesis measured as reduction in TRAP number for 5 days by light microscopy; format: functional, cell-based
In short: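 RAW 264.7 cells seeded at 3 × 10^4/well and given test samples in differentiation medium with 50 ng/mL RANKL, changed every 2 days, for 5 days. Cells fixed in 3.5% formaldehyde 10 min and stained 1 h at 37 °C with a leukocyte acid phosphatase kit. TRAP-positive cells with ≥3 nuclei counted by light microscopy. Expressed as % of RANKL-treated cells; mean ± SD, n = 3.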

RAW264.7 [4] = experiment: Cytotoxicity against mouse RAW264.7 cells at 1 to 10 uM for 5 days by MTT assay; format: cell-based; settings: raw264.7, 120 h
In short: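 MTT assay: RAW 264.7 cells (2 × 10^4 cells/mL) in DMEM with 10% FBS at 37 °C, 5% CO2, treated with 1–10 μM samples for 5 days. MTT then added for 1 h at 37 °C, formazan dissolved in DMSO, A570 read; percentage proliferation calculated.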

HepG2 [5] = experiment: Antioxidant activity against H2O2-induced intracellular oxidative stress in human HepG2 cells assessed as DCF fluorescence intensity at 1 to 10 uM; format: functional, cell-based
In short: (§1)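 HepG2 cells cultured 24 h in DMEM, then given compounds (1–10 μM, in DMSO) for 30 min and washed. Stress induced in HBSS with 60 μM AAPH or 1 mM H2O2 for 30 min. DCFH-DA added at 40 μM final, 30 min at 37 °C in the dark; DCF read at Ex 485/Em 535 nm. Trolox 10 μM as reference; % of untreated cells, n = 3.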

HepG2 [6] = experiment: Antioxidant activity against […]-induced intracellular oxidative stress in human HepG2 cells assessed as DCF fluorescence intensity at 1 to 10 uM; format: functional, cell-based; in short: as §1
[7] = Antioxidant activity assessed as reduction of Cu2+ to Cu+ measured as copper (I) level at 1 uM measured for 1 hr; format: functional
In short: (§2)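 Copper-reducing assay: compounds in ethanol mixed with 0.5 mM CuCl2 and 0.75 mM neocuproine (Cu+ chelator) in 10 mM phosphate buffer. Absorbance at 454 nm read for 1 h; reducing capacity expressed in μM. Trolox as reference; mean ± SD of three experiments.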

[8] = Antioxidant activity assessed as trolox equivalents of peroxyl radical scavenging activity at 1 uM by ORAC assay; format: functional
In short: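 ORAC: fluorescein (40 nM final) exposed to AAPH (20 mM final) as peroxyl radical source, fluorescence recorded every 2 min relative to the initial reading. Net area under the decay curve versus blank computed and expressed as Trolox equivalents, with Trolox at 1 μM as reference; three experiments.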

RAW264.7 [9] = experiment: Inhibition of RANKL-induced ROS generation in mouse RAW264.7 cells at 10 uM by DCF fluorescence intensity assay (reference value: 143.7%); values are per cent of control
RAW264.7 [10] = experiment: Inhibition of RANKL-induced superoxide anion level in mouse RAW264.7 cells at 10 uM by DHE fluorescence intensity assay (reference value: 176.7%); values are per cent of control
[11] = Antioxidant activity assessed as reduction of Cu2+ to Cu+ measured as copper (I) level at 10 uM measured for 1 hr (reference value: 2.1 uM); format: functional; in short: as §2

Compound | inhibition (RAW264.7 [1]) | inhibition (RAW264.7 [2]) | inhibition (RAW264.7 [3]) | Activity (RAW264.7 [4]) | Activity (HepG2 [5]) | Activity (HepG2 [6]) | Activity [7] | Activity [8] | level, % of control at 10 µM (RAW264.7 [9]) | level, % of control at 10 µM (RAW264.7 [10]) | Activity [11]
COc1cc2ccc(=O)oc2cc1O [SCOPOLETIN] | inactive | Dose-dependent effect | Dose-dependent effect | Non-toxic | Active | Active | Active | 3.3 equiv | 132% | 158% | –
Cc1c(C)c2c(c(C)c1O)CCC(C)(C(=O)O)O2 (stereo not given) | – | – | – | – | – | – | 1.5 µM | – | – | – | –
COc1cc2ccc(=O)oc2cc1O[C@@H]1O[C@H](CO)[C@@H](O)[C@H](O)[C@H]1O [SCOPOLIN] | inactive | Dose-dependent effect | Dose-dependent effect | Non-toxic | Active | – | – | 0.4 equiv | 127% | 149% | inactive
